Experiment [1] concerns the target 72 kDa type IV collagenase (Homo sapiens, UniProt P08253). Kind of experiment: Inhibition of matrix metalloprotease-2 (MMP-2), gelatinase-A. In outline: (§1)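 Recombinant human enzymes (MMP-1, MMP-2, MMP-3) were used as the source for the inhibition measurements.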
The next experiment addresses T1, Interstitial collagenase (Homo sapiens, UniProt P03956).
T1 sequence (P03956 whole entry): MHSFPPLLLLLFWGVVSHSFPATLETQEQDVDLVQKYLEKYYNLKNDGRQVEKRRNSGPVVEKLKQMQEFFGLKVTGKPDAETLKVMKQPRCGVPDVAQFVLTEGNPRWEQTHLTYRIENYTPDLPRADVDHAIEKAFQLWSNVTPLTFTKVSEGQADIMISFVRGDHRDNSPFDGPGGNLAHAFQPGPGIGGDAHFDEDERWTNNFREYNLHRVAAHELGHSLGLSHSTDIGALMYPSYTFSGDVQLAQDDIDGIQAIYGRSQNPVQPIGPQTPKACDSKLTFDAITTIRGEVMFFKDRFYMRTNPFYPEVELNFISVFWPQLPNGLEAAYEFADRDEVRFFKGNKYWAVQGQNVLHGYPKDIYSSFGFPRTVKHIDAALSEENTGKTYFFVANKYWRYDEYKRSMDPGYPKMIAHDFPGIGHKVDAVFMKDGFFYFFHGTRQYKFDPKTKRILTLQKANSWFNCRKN
Nature of the experiment: Inhibition of matrix metalloprotease-1 (MMP-1), fibroblast collagenase. A digest of the protocol:
as §1

Another experiment deals with Stromelysin-1 (Homo sapiens, UniProt P08254). Nature of the experiment: Inhibition of matrix metalloprotease-3 (MMP-3), stromelysin-1. A digest of the protocol: as §1
Sequence of Stromelysin-1 (P08254 whole entry): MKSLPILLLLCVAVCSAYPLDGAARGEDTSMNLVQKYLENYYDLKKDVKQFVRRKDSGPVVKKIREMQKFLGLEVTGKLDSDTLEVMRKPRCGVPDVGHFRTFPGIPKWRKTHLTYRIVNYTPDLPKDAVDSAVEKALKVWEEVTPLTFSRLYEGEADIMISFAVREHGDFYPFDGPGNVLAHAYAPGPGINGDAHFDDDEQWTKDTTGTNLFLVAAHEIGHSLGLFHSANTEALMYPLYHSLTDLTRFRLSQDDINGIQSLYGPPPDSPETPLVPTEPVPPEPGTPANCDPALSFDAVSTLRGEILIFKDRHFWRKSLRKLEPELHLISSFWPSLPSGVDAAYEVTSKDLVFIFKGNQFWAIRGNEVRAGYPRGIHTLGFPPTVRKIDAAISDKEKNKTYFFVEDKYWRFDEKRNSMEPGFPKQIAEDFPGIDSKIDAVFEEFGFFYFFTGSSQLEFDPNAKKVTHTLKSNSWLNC

A word on the Ki: it is a dissociation constant, usually derived from enzyme kinetics or from competition with a known ligand. Low values mean a stronger hold on the target, high ones a looser hold on the target.

Sequence of 72 kDa type IV collagenase (P08253 whole entry): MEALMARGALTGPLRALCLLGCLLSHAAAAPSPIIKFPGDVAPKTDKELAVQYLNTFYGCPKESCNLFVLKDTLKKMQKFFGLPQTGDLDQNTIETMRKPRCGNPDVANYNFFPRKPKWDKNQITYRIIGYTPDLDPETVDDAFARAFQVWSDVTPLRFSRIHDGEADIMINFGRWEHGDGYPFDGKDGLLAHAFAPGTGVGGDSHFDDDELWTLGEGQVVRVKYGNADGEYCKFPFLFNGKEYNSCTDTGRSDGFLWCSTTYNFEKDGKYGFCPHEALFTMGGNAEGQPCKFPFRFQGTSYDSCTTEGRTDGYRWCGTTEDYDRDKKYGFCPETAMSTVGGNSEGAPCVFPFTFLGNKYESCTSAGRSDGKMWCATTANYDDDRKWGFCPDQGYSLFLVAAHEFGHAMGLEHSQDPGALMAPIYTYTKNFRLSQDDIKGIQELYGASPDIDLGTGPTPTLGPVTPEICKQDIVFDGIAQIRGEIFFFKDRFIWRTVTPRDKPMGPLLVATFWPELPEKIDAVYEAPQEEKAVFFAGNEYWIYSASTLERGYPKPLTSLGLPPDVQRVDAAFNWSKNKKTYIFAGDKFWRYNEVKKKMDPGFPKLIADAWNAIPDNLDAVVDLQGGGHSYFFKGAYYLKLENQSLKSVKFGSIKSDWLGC

On to `COc1ccc(S(=O)(=O)[C@H](CCCCc2ccccc2)[C@@H](C)C(=O)NO)cc1`, for which the inhibitory constant (Ki) is 10 nM in experiment [1], 2000 nM at Interstitial collagenase and 500 nM on Stromelysin-1.

Take `COc1ccc(S(=O)(=O)C(CCCCc2ccccc2)C(C)C(=O)NO)cc1` (centres undefined): the Ki in experiment [1] came to 60 nM; at Interstitial collagenase, 2000 nM; on Stromelysin-1 it was 600 nM.

In the case of `COc1ccc(S(=O)(=O)C(C)(CCCCc2ccccc2)CC(=O)NO)cc1` (centres undefined), the Ki in experiment [1] was 50 nM; on Interstitial collagenase, 2000 nM; at Stromelysin-1 it was 1000 nM.

In the case of `COc1ccc(S(=O)(=O)C(CC(=O)NO)Cc2ccccc2)cc1` (centres undefined), the values for the Ki (in experiment [1]; on Interstitial collagenase; at Stromelysin-1) were 20 nM, 1000 nM and 300 nM, respectively.

With `COc1ccc(S(=O)(=O)C(CCc2ccccc2)CC(=O)NO)cc1` (centres undefined), the results for the inhibitory constant (Ki) (in experiment [1]; on Interstitial collagenase; on Stromelysin-1) were 30 nM, 4000 nM and 200 nM, respectively.

For `COc1ccc(S(=O)(=O)C(CCCCc2ccccc2)CC(=O)NO)cc1OC` (centres undefined), the inhibition constant (Ki) (in experiment [1]; on Interstitial collagenase; at Stromelysin-1) was above 10000 nM throughout.

`COc1ccc(S(=O)(=O)C(CCCc2ccccc2)CC(=O)NO)cc1` (centres undefined): the Ki in experiment [1] was 50 nM; at Interstitial collagenase, 2000 nM; on Stromelysin-1 it was 600 nM.

`COc1ccc(S(=O)(=O)C(CCCCc2ccccc2)CC(=O)NO)cc1` (centres undefined): the inhibition constant (Ki) in experiment [1] amounted to 20 nM; at Interstitial collagenase, 5000 nM; at Stromelysin-1, 700 nM.
